Assays:
(p)ppGpp^0 B. subtilis = assay: GTP levels by thin layer chromatography of 32P-orthophosphate-labeled cells; assay type: cell-based, Bacillus subtilis
B. subtilis = B. subtilis viability assay; assay type: cell-based, Bacillus subtilis; settings: (p)ppGpp^0 xpt mutant B. subtilis, 1 mM xanthine
Summary of the method: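 Strains were taken from single colonies, resuspended in S7 plus VILMTH amino acids, and spread on Spizizen casamino-acid agar for about 16 h at 30 °C. Cells were collected, diluted to OD600 0.01 in S7+VILMTH and grown to OD600 ≈ 0.2. After a t=0 sample, cultures were split and given 1 mM xanthine or water. Sampling was at 30, 60 and 120 min. Ten-fold dilutions were plated on LB for CFU/mL, in triplicate.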

XPRT = XPRT (Bacillus subtilis, UniProt P42085); assay: XPRT interaction with ppApp; assay type: binding; settings: data not shown
XPRT, sequence (P42085 whole entry): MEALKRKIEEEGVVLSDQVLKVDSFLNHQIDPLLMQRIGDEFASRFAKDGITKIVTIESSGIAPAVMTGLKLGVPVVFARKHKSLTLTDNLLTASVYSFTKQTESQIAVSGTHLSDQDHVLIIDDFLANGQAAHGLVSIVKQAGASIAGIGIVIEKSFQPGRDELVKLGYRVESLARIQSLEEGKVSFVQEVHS

B. subtilis XPRT [1] = molecular target: T1, B. subtilis XPRT (Bacillus subtilis, UniProt P42085); assay: DRaCALA binding of 32P-labeled alarmones to XPRT; settings: for nH (Hill coefficient from binding curve): DRaCALA binding curve, ± standard error
T1 sequence (P42085 whole entry): as above
Summary of the method: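 Purified hexahistidine-tagged B. subtilis XPRT at varied concentrations was mixed with 32P-labelled alarmone in 20 mM HEPES pH 8, 100 mM NaCl, 10 mM MgCl2. The label was added at 1:50–1:100 of the first synthesis elution fraction. After 10 min at room temperature, aliquots were spotted on nitrocellulose, dried ≥20 min and phosphorimaged. Fraction bound was edge-corrected and fitted to Y = (Bmax × X^h)/(Kd^h + X^h).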

B. subtilis XPRT [2] = molecular target: T1, B. subtilis XPRT; assay: XPRT activity assay; assay type: biochemical; settings: 1 mM PRPP, 50 μM xanthine; ± standard error
Summary of the method: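 Xanthine started the reaction, and XMP was followed at A252 for 10 min (Δε 5350 M−1cm−1). Initial-velocity slopes were normalized to uninhibited controls and fitted to Y = 1/(1 + (X/IC50)^n), with n reported as napp.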

B. subtilis XPRT [3] = molecular target: T1, B. subtilis XPRT; assay: Size exclusion chromatography of XPRT with ppGpp in the mobile phase; settings: 35 μM ppGpp in the mobile phase, XPRT at 10 or 20 μM
Summary of the method: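 Untagged (TEV-cleaved) XPRT at 10 or 20 μM was run on a Superose 12 column at 0.25 mL/min. The mobile phase was 20 mM HEPES pH 8, 300 mM NaCl, 10 mM MgCl2, with ppGpp at 35 μM final, after equilibration with ≥1 column volume. A280 traces were baseline-normalized. Predicted retention volumes (monomer 13.58, dimer 12.41) came from the 21038 Da molecular weight and a column standard curve.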

B. subtilis XPRT [4] = molecular target: T1, B. subtilis XPRT; assay: biochemical

O=c1[nH]c(=O)c2nc[nH]c2[nH]1 [xanthine]
increase in (p)ppGpp^0 GTP levels ((p)ppGpp^0 B. subtilis; (p)ppGpp^0 B. subtilis during growth with xanthine): ~ 6 fold | GTP levels ((p)ppGpp^0 B. subtilis; (p)ppGpp^0 vs wild type B. subtilis, 1 mM xanthine, 30 min): elevated relative to wild type | viability (colony forming units) (B. subtilis): unaffected

Nc1ncnc2c1ncn2[C@@H]1O[C@H](COP(=O)(O)OP(=O)(O)O)[C@@H](OP(=O)(O)OP(=O)(O)O)[C@H]1O [ppApp]
interaction with XPRT (XPRT): does not interact

Nc1nc2c(ncn2[C@@H]2O[C@H](COP(=O)(O)OP(=O)(O)O)[C@@H](OP(=O)(O)OP(=O)(O)O)[C@H]2O)c(=O)[nH]1 [ppGpp]
Kd (B. subtilis XPRT [1]): 950 ± 30 nM | nH (Hill coefficient from binding curve) (B. subtilis XPRT [1]): 2.1 ± 0.1 | napp (apparent Hill coefficient from inhibition curve) (B. subtilis XPRT [2]): 1.7 ± 0.1 | effect on XPRT oligomeric state (B. subtilis XPRT [3]): stabilized the dimeric XPRT population

Nc1nc2c(ncn2[C@@H]2O[C@H](COP(=O)(O)OP(=O)(O)OP(=O)(O)O)[C@@H](OP(=O)(O)OP(=O)(O)O)[C@H]2O)c(=O)[nH]1 [pppGpp]
Kd (B. subtilis XPRT [1]): 9600 ± 2200 nM | nH (Hill coefficient from binding curve) (B. subtilis XPRT [1]): 1.3 ± 0.2 | napp (apparent Hill coefficient from inhibition curve) (B. subtilis XPRT [2]): 1.5 ± 0.1 | Ki (B. subtilis XPRT [4]): 2500 nM

Nc1nc2c(ncn2[C@@H]2O[C@H](COP(=O)(O)O)[C@@H](OP(=O)(O)OP(=O)(O)O)[C@H]2O)c(=O)[nH]1 [pGpp]
Kd (B. subtilis XPRT [1]): 760 ± 40 nM | nH (Hill coefficient from binding curve) (B. subtilis XPRT [1]): 2.3 ± 0.2 | napp (apparent Hill coefficient from inhibition curve) (B. subtilis XPRT [2]): 1.6 ± 0.1
